8 molecules from ChEMBL document CHEMBL1122046, “Quaternary heterocyclylamino beta-lactams: a generic alternative to the classical acylamino side chain” (1982) can be followed below.

The structures appear in SMILES notation. Converted amounts (≈) assume the structure as drawn.

In general, MIC refers to the lowest concentration that inhibits growth of the organism.

Common to all, as to type: functional
For one assay, the system named is Escherichia coli. As to the kind of experiment: MIC against aerobic organism Escherichia coli strain 2891. The following applies: Escherichia coli; read-out: MIC. The procedure, abridged: (§1)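 Agar-dilution MIC in µg/mL against aerobic bacterial strains on tryptocase soy agar, with inoculum applied as spots. Most series used 10^5 cfu per spot, and a later series used 10^4 cfu per spot. In some tables, footnoted strains were instead tested on Mueller-Hinton or nutrient agar. β-Lactamase-producing strains are flagged.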

For assay [1], the system named is Klebsiella aerogenes. As to the kind of experiment: Minimum inhibitory concentration against aerobic organism Enterobacter aerogenes strain 2828. The procedure, abridged: as §1
For assay [2], the system named is Enterobacter cloacae. In words: Minimum inhibitory concentration against aerobic organism Enterobacter cloacae strain 2646. Particulars: Enterobacter cloacae; read-out: MIC. The procedure, abridged: as §1
Assay [3] has as its system Klebsiella pneumoniae. As to the kind of experiment: Minimum inhibitory concentration against aerobic organism Klebsiella pneumoniae strain 4005. The procedure, abridged:
as §1

A further assay concerns Morganella morganii. In words: Minimum inhibitory concentration against aerobic organism Morganella morganii strain 2833. The following applies: Morganella morganii; read-out: MIC. The procedure, abridged: as §1
The subject of the next assay is Pseudomonas aeruginosa. In words: Minimum inhibitory concentration against aerobic organism Pseudomonas aeruginosa strain 2835. The gist of the method: as §1
The subject of the next assay is Proteus mirabilis. In words: Minimum inhibitory concentration against aerobic organism Proteus mirabilis strain 2830. The following applies: Proteus mirabilis; read-out: MIC. The procedure, abridged:
as §1

A further assay has as its system Proteus vulgaris. In words: Minimum inhibitory concentration against aerobic organism Proteus vulgaris strain 2829. The following applies: Proteus vulgaris; read-out: MIC. The procedure, abridged: as §1
The next assay relates to Salmonella. As to the kind of experiment: Minimum inhibitory concentration against aerobic organism Salmonella strain 3860. The gist of the method: as §1
The subject of assay [4] is Staphylococcus aureus. In words: Minimum inhibitory concentration against aerobic organism Staphylococcus aureus strain 2865. The gist of the method: as §1
The subject of assay [5] is Staphylococcus aureus. In words: Minimum inhibitory concentration against aerobic organism Staphylococcus aureus strain 2868. The following applies: Staphylococcus aureus; read-out: MIC. The procedure, abridged: as §1
The test system of assay [6] is Enterococcus faecalis. As to the kind of experiment: Minimum inhibitory concentration against aerobic organism Streptococcus faecalis strain 2864. The procedure, abridged:
as §1

Assay [7] has as its system Klebsiella pneumoniae. As to the kind of experiment: Minimum inhibitory concentration against aerobic organism Klebsiella pneumoniae strain 2882. Particulars: Klebsiella pneumoniae; read-out: MIC. The procedure, abridged: as §1
Assay [8] is described as follows: Minimum inhibitory concentration against aerobic organism Salmonella schottmuelleri strain 2837. Particulars: Salmonella; read-out: MIC. The procedure, abridged:
as §1

The next assay has as its system Shigella. In words: Minimum inhibitory concentration against aerobic organism Shigella species strain 2880. The following applies: Shigella; read-out: MIC. The procedure, abridged:
as §1

Assay [9] has as its system Klebsiella aerogenes. In words: Minimum inhibitory concentration against aerobic organism Enterobacter aerogenes strain 2906. The following applies: Klebsiella aerogenes; read-out: MIC. The procedure, abridged: as §1
For another assay, the system named is Serratia marcescens. As to the kind of experiment: Minimum inhibitory concentration against aerobic organism Serratia marcescens strain 2852. Particulars: Serratia marcescens; read-out: MIC. The gist of the method:
as §1

The next assay deals with Streptococcus pyogenes. In words: Minimum inhibitory concentration against aerobic organism Streptococcus pyogenes strain 3124. Particulars: Streptococcus pyogenes; read-out: MIC. The procedure, abridged:
as §1

The test system of assay [10] is Enterobacter cloacae. As to the kind of experiment: Minimum inhibitory concentration against aerobic organism Enterobacter cloacae 2646. The gist of the method: as §1
In assay [11] the test system is Enterococcus faecalis. In words: Minimum inhibitory concentration against aerobic organisms Streptococcus faecalis strain 2864. The procedure, abridged:
as §1

In the case of `Cc1nnc(SCC2=C(C(=O)[O-])N3C(=O)[C@@H](Nc4cc[n+](COCC(Cl)(Cl)Cl)cc4C(=O)[O-])[C@H]3SC2)s1.[Na+]`, the MIC with Escherichia coli is 128 µg/mL; against Klebsiella aerogenes [1] it was > 128 µg/mL; with Enterobacter cloacae [2], > 128 µg/mL; against Klebsiella pneumoniae [3], > 128 µg/mL; in the assay with Morganella morganii it was > 128 µg/mL; in the assay on Pseudomonas aeruginosa, > 128 µg/mL. Also, the MIC is > 128 µg/mL in the assay with Proteus mirabilis; 16 µg/mL in the assay on Proteus vulgaris; > 128 µg/mL against Salmonella; 64 µg/mL against Staphylococcus aureus [4]; > 128 µg/mL in the assay on Staphylococcus aureus [5]; > 128 µg/mL in the assay with Enterococcus faecalis [6].

`O=C([O-])C1=C(C[n+]2ccccc2)CS[C@@H]2[C@H]([N-]c3cc[n+](Cc4ccccc4)cc3)C(=O)N12`: the MIC was < 0.06 µg/mL with Escherichia coli; 2 µg/mL (≈ 4.36 µM) in the assay with Klebsiella aerogenes [1]; 0.125 µg/mL (≈ 0.273 µM) with Enterobacter cloacae [2]; 32 µg/mL (≈ 69.8 µM) in the assay with Klebsiella pneumoniae [3]; > 128 µg/mL in the assay on Morganella morganii; 64 µg/mL (≈ 140 µM) against Pseudomonas aeruginosa. In addition, the MIC in the assay with Proteus mirabilis is > 128 µg/mL; in the assay on Proteus vulgaris, 0.25 µg/mL (≈ 0.545 µM); against Salmonella, 2 µg/mL (≈ 4.36 µM); with Staphylococcus aureus [4], 0.125 µg/mL (≈ 0.273 µM); in the assay with Staphylococcus aureus [5], 0.5 µg/mL (≈ 1.09 µM); with Enterococcus faecalis [6] it was 128 µg/mL (≈ 279 µM).

Consider `CC1(C)S[C@@H]2[C@H](NC=[N+]3CCCCCC3)C(=O)N2[C@H]1C(=O)[O-]`, for which the MIC in the assay on Escherichia coli was 12.5 µg/mL (≈ 38.4 µM); with Klebsiella aerogenes [1] it was 64 µg/mL (≈ 197 µM); with Klebsiella pneumoniae [7] it was 100 µg/mL (≈ 307 µM); in the assay with Klebsiella pneumoniae [3], 16 µg/mL (≈ 49.2 µM); with Morganella morganii, > 128 µg/mL; with Pseudomonas aeruginosa it was > 128 µg/mL. Moreover, the MIC in the assay with Proteus mirabilis was > 128 µg/mL; in the assay with Proteus vulgaris, 0.5 µg/mL (≈ 1.54 µM); in assay [8] it was 12.5 µg/mL (≈ 38.4 µM); against Salmonella, 0.125 µg/mL (≈ 0.384 µM); against Staphylococcus aureus [4], 8 µg/mL (≈ 24.6 µM); in the assay with Staphylococcus aureus [5], > 100 µg/mL. In addition, the MIC with Enterococcus faecalis [6] was > 100 µg/mL; with Shigella it was 12.5 µg/mL (≈ 38.4 µM).

Consider `O=C(Cc1cccs1)N[C@@H]1C(=O)N2C(C(=O)[O-])=C(C[n+]3ccccc3)CS[C@H]12` [CEPHALORIDINE], for which the MIC in the assay with Escherichia coli was > 128 µg/mL; in the assay with Klebsiella aerogenes [1], 8 µg/mL (≈ 19.3 µM); with Enterobacter cloacae [2], > 128 µg/mL; with Klebsiella pneumoniae [3] it was 0.25 µg/mL (≈ 0.602 µM); in the assay on Morganella morganii, > 128 µg/mL; against Pseudomonas aeruginosa it was > 128 µg/mL. Moreover, the MIC with Proteus mirabilis is 16 µg/mL (≈ 38.5 µM); with Proteus vulgaris, > 128 µg/mL; against Salmonella, 0.5 µg/mL (≈ 1.2 µM); in the assay with Staphylococcus aureus [4], 0.25 µg/mL (≈ 0.602 µM); in the assay on Staphylococcus aureus [5] it was 4 µg/mL (≈ 9.63 µM); in the assay with Enterococcus faecalis [6], 64 µg/mL (≈ 154 µM).

As to `Cn1nnnc1SCC1=C(C(=O)[O-])N2C(=O)[C@@H](Nc3cc[n+](Cc4ccccc4)cc3)[C@H]2SC1`, the MIC with Escherichia coli is 0.06 µg/mL (≈ 0.121 µM); against Klebsiella aerogenes [1] it was 2 µg/mL (≈ 4.04 µM); with Klebsiella aerogenes [9] it was 8 µg/mL (≈ 16.1 µM); with Enterobacter cloacae [2], 1 µg/mL (≈ 2.02 µM); in the assay with Klebsiella pneumoniae [7], 0.25 µg/mL (≈ 0.504 µM); against Klebsiella pneumoniae [3] it was 8 µg/mL (≈ 16.1 µM). Further, the MIC with Morganella morganii is 16 µg/mL (≈ 32.3 µM); in the assay with Pseudomonas aeruginosa, > 128 µg/mL; in the assay with Proteus mirabilis it was 32 µg/mL (≈ 64.6 µM); in the assay with Proteus vulgaris it was 1 µg/mL (≈ 2.02 µM); in assay [8], < 0.004 µg/mL; in the assay with Serratia marcescens, 64 µg/mL (≈ 129 µM). Further, the MIC is 1 µg/mL (≈ 2.02 µM) in the assay with Salmonella; 0.015 µg/mL (≈ 0.0303 µM) in the assay with Streptococcus pyogenes; 0.25 µg/mL (≈ 0.504 µM) in the assay with Staphylococcus aureus [4]; 4 µg/mL (≈ 8.07 µM) in the assay on Staphylococcus aureus [5]; 128 µg/mL (≈ 258 µM) in the assay with Enterococcus faecalis [6]; < 0.004 µg/mL in the assay with Shigella.

In the case of `CC(=O)OCC1=C(C(=O)O)N2C(=O)[C@@H](NC(=O)Cc3cccs3)[C@H]2SC1` [CEPHALOTHIN], the MIC in the assay on Escherichia coli is > 128 µg/mL; in the assay on Klebsiella aerogenes [1], 32 µg/mL (≈ 80.7 µM); in the assay with Enterobacter cloacae [10] it was > 128 µg/mL; in the assay on Klebsiella pneumoniae [3], 0.25 µg/mL (≈ 0.631 µM); with Morganella morganii, > 128 µg/mL; in the assay with Pseudomonas aeruginosa, > 128 µg/mL. For the same molecule, the MIC is 32 µg/mL (≈ 80.7 µM) in the assay with Proteus mirabilis; 128 µg/mL (≈ 323 µM) in the assay on Proteus vulgaris; 2 µg/mL (≈ 5.04 µM) against Salmonella; 0.015 µg/mL (≈ 0.0378 µM) against Staphylococcus aureus [4]; 0.06 µg/mL (≈ 0.151 µM) with Staphylococcus aureus [5]; 8 µg/mL (≈ 20.2 µM) in the assay on Enterococcus faecalis [11].

Take `CC(=O)OCC1=C(C(=O)[O-])N2C(=O)[C@@H](Nc3cc[n+](COCc4ccc([N+](=O)[O-])cc4)cc3)[C@H]2SC1`: the MIC in the assay on Escherichia coli was 1 µg/mL (≈ 1.94 µM); in the assay on Klebsiella aerogenes [1] it was > 128 µg/mL; in the assay on Enterobacter cloacae [2], 64 µg/mL (≈ 124 µM); in the assay on Klebsiella pneumoniae [3], 128 µg/mL (≈ 249 µM); in the assay on Morganella morganii, > 128 µg/mL; in the assay on Pseudomonas aeruginosa it was > 128 µg/mL. For the same molecule, the MIC with Proteus mirabilis is > 128 µg/mL; with Proteus vulgaris, 1 µg/mL (≈ 1.94 µM); in the assay on Salmonella it was 128 µg/mL (≈ 249 µM); with Staphylococcus aureus [4], 2 µg/mL (≈ 3.89 µM); in the assay with Staphylococcus aureus [5], 8 µg/mL (≈ 15.5 µM); against Enterococcus faecalis [6] it was > 128 µg/mL.

Turning to `CN(C)CCn1nnnc1SCC1=C(C(=O)[O-])N2C(=O)[C@@H](Nc3cc[n+](Cc4ccccc4)cc3)[C@H]2SC1`, the minimum inhibitory concentration (MIC) in the assay on Escherichia coli was < 0.06 µg/mL; in the assay with Klebsiella aerogenes [1], 0.5 µg/mL (≈ 0.905 µM); in the assay with Enterobacter cloacae [2], 0.25 µg/mL (≈ 0.452 µM); in the assay on Klebsiella pneumoniae [3] it was 4 µg/mL (≈ 7.24 µM); in the assay on Morganella morganii, 64 µg/mL (≈ 116 µM); in the assay on Pseudomonas aeruginosa, > 128 µg/mL. Further, the MIC came out at 128 µg/mL (≈ 232 µM) in the assay on Proteus mirabilis; 0.125 µg/mL (≈ 0.226 µM) in the assay on Proteus vulgaris; 2 µg/mL (≈ 3.62 µM) in the assay on Salmonella; 0.5 µg/mL (≈ 0.905 µM) in the assay with Staphylococcus aureus [4]; 4 µg/mL (≈ 7.24 µM) with Staphylococcus aureus [5]; 128 µg/mL (≈ 232 µM) against Enterococcus faecalis [6].
